According to ChEMBL document CHEMBL1155031, “Structure-activity relationships of 7-deaza-6-benzylthioinosine analogues as ligands of Toxoplasma gondii adenosine kinase” (J Med Chem, 2008):

What was measured:
Adenosine kinase = target: T1, Adenosine kinase (Toxoplasma gondii, UniProt Q9TVW2); assay: Binding affinity to purified Toxoplasma gondii adenosine kinase
T1 sequence (Q9TVW2 whole entry): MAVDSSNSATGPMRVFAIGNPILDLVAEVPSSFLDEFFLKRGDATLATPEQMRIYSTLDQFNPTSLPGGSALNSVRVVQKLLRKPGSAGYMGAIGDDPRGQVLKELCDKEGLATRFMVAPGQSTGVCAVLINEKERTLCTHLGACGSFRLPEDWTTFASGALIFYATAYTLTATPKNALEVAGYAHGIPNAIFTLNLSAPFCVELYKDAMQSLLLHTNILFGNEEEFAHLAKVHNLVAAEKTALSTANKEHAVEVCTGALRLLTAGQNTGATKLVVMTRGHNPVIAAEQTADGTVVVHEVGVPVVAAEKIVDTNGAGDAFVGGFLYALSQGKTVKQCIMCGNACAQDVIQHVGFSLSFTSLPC
How it was run: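 Radiometric assay at 37 °C in 50 mM Tris-Cl pH 7.4 with 2.5 mM ATP, 5 mM MgCl₂, creatine phosphate/creatine kinase regeneration and 5 µM [8-¹⁴C]adenosine, plus varied inhibitor. Reaction stopped by boiling, then adenosine and AMP separated by TLC and quantified. Apparent Ki from Dixon plots (1/V vs [I]), taken as equal to apparent Km for alternative substrates. Mean ± SD, ≥2 experiments in triplicate.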

Toxoplasma gondii [1] = assay: Antitoxoplasma activity against adenosine kinase deficient Toxoplasma gondii TgAK-3 assessed as survival at 5 uM after 18 hrs by [5,6-[…]]uracil incorporation assay; format: functional
How it was run: (§1)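 Human foreskin fibroblast monolayers (≤20 passages, RPMI 1640) seeded ~5×10⁵ cells/well, attached 24 h at 37 °C, 5% CO2. Infected with isolated tachyzoites at 1 parasite/cell in 3% FBS for 1 h, then washed. Compounds were dissolved in 50% ethanol and added at final 0, 5, 10, 25 or 50 µM with 10% FBS. Survival was read as radiolabeled uracil incorporation into TCA-precipitated nucleic acid versus untreated controls, at least in triplicate.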

Toxoplasma gondii [2] = assay: Antitoxoplasma activity against adenosine kinase deficient Toxoplasma gondii TgAK-3 assessed as survival at 50 uM after 18 hrs by [5,6-[…]]uracil incorporation assay; format: functional; how it was run: as §1
Toxoplasma gondii [3] = assay: Antitoxoplasma activity against wild type Toxoplasma gondii RH assessed as survival at 5 uM after 18 hrs by [5,6-[…]]uracil incorporation assay; format: functional; how it was run: as §1
Toxoplasma gondii [4] = assay: Antitoxoplasma activity against wild type Toxoplasma gondii RH assessed as survival after 18 hrs by [5,6-[…]]uracil incorporation assay; format: functional, organism-based
[5] = Toxicity against human foreskin fibroblasts at 50 uM after 48 hrs by MTT method; format: cell-based, Fibroblast; conditions: read-out: Survival
How it was run: (§2)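 Uninfected human foreskin fibroblasts (≤20 passages, RPMI 1640) seeded ~10⁵ cells/well and attached ≥24 h at 37 °C, 5% CO2. Compound in medium added to final concentrations, then 48 h incubation. MTT was added for 4 h, formazan dissolved in DMSO and absorbance read at 540 nm. At least two independent experiments, each in triplicate.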

Toxoplasma gondii [6] = assay: Antitoxoplasma activity against adenosine kinase deficient Toxoplasma gondii TgAK-3 assessed as survival at 25 uM after 18 hrs by [5,6-[…]]uracil incorporation assay; format: functional; how it was run: as §1
Toxoplasma gondii [7] = assay: Antitoxoplasma activity against wild type Toxoplasma gondii RH assessed as survival at 50 uM after 18 hrs by [5,6-[…]]uracil incorporation assay; format: functional; how it was run: as §1
Toxoplasma gondii [8] = assay: Antitoxoplasma activity against wild type Toxoplasma gondii RH assessed as survival at 10 uM after 18 hrs by [5,6-[…]]uracil incorporation assay; format: functional; how it was run: as §1
Toxoplasma gondii [9] = assay: Antitoxoplasma activity against adenosine kinase deficient Toxoplasma gondii TgAK-3 assessed as survival at 10 uM after 18 hrs by [5,6-[…]]uracil incorporation assay; format: functional; how it was run: as §1
[10] = Toxicity against human foreskin fibroblasts at 25 uM after 48 hrs by MTT method; format: cell-based, Fibroblast; conditions: read-out: Survival; how it was run: as §2
[11] = Toxicity against human foreskin fibroblasts at 10 uM after 48 hrs by MTT method; format: cell-based, Fibroblast; conditions: read-out: Survival; how it was run: as §2
Toxoplasma gondii [12] = assay: Antitoxoplasma activity against wild type Toxoplasma gondii RH assessed as survival at 25 uM after 18 hrs by [5,6-[…]]uracil incorporation assay; format: functional; how it was run: as §1
[13] = Toxicity against human foreskin fibroblasts at 5 uM after 48 hrs by MTT method; format: cell-based, Fibroblast; conditions: read-out: Survival; how it was run: as §2

Cc1cccc(CSc2ncnc3c2ccn3[C@@H]2O[C@H](CO)[C@@H](O)[C@H]2O)c1
Ki (Adenosine kinase): 8.5 µM

OC[C@H]1O[C@@H](n2cc(I)c3c(SCc4ccccc4)ncnc32)[C@H](O)[C@@H]1O
Ki (Adenosine kinase): 82.6 µM

O=[N+]([O-])c1ccc(CSc2ncnc3c2ccn3[C@@H]2O[C@H](CO)[C@@H](O)[C@H]2O)cc1
Ki (Adenosine kinase): 35 µM

COc1ccc(CSc2ncnc3c2ccn3[C@@H]2O[C@H](CO)[C@@H](O)[C@H]2O)cc1
survival at 5 µM (Toxoplasma gondii [1]): 100% | survival at 50 µM (Toxoplasma gondii [2]): 100% | survival at 5 µM (Toxoplasma gondii [3]): 49.8% | IC50 (Toxoplasma gondii [4]): 4.6 µM | viability at 48 h, 50 µM [5]: 90.6% | survival at 25 µM (Toxoplasma gondii [6]): 100% | survival at 50 µM (Toxoplasma gondii [7]): 0% | survival at 10 µM (Toxoplasma gondii [8]): 5% | survival at 10 µM (Toxoplasma gondii [9]): 100% | viability at 48 h, 25 µM [10]: 100% | Ki (Adenosine kinase): 5.8 µM | viability at 48 h, 10 µM [11]: 100% | survival at 25 µM (Toxoplasma gondii [12]): 0% | viability at 48 h, 5 µM [13]: 100%

OC[C@H]1O[C@@H](n2ccc3c(SCc4ccc(OC(F)(F)F)cc4)ncnc32)[C@H](O)[C@@H]1O
Ki (Adenosine kinase): 35 µM

Nc1ccc(S(=O)(=O)Nc2ncccn2)cc1 [SULFADIAZINE]
survival at 5 µM (Toxoplasma gondii [3]): 74.6% | IC50 (Toxoplasma gondii [4]): 41.2 µM | viability at 48 h, 50 µM [5]: 102% | survival at 50 µM (Toxoplasma gondii [7]): 46.4% | survival at 10 µM (Toxoplasma gondii [8]): 64.8% | viability at 48 h, 25 µM [10]: 99.8% | viability at 48 h, 10 µM [11]: 99.8% | survival at 25 µM (Toxoplasma gondii [12]): 59.8% | viability at 48 h, 5 µM [13]: 98.2%

N#Cc1ccc(CSc2ncnc3c2ccn3[C@@H]2O[C@H](CO)[C@@H](O)[C@H]2O)cc1
survival at 5 µM (Toxoplasma gondii [1]): 98.4% | survival at 50 µM (Toxoplasma gondii [2]): 100% | survival at 5 µM (Toxoplasma gondii [3]): 52.5% | IC50 (Toxoplasma gondii [4]): 5.3 µM | viability at 48 h, 50 µM [5]: 82.1% | survival at 25 µM (Toxoplasma gondii [6]): 100% | survival at 50 µM (Toxoplasma gondii [7]): 0% | survival at 10 µM (Toxoplasma gondii [8]): 4% | survival at 10 µM (Toxoplasma gondii [9]): 100% | viability at 48 h, 25 µM [10]: 94.3% | Ki (Adenosine kinase): 5.2 µM | viability at 48 h, 10 µM [11]: 100% | survival at 25 µM (Toxoplasma gondii [12]): 0% | viability at 48 h, 5 µM [13]: 100%

OC[C@H]1O[C@@H](n2ccc3c(SCc4ccc(F)cc4)ncnc32)[C@H](O)[C@@H]1O
Ki (Adenosine kinase): 37 µM

Cc1ccc(CSc2ncnc3c2ccn3[C@@H]2O[C@H](CO)[C@@H](O)[C@H]2O)cc1
Ki (Adenosine kinase): 19 µM

Nc1ncnc2c1ncn2[C@@H]1O[C@H](CO)[C@@H](O)[C@H]1O [ADENOSINE]
Ki (Adenosine kinase): 8.9 µM

OC[C@H]1O[C@@H](n2ccc3c(SCc4cccc(C(F)(F)F)c4)ncnc32)[C@H](O)[C@@H]1O
Ki (Adenosine kinase): 22 µM

O=[N+]([O-])c1cccc(CSc2ncnc3c2ccn3[C@@H]2O[C@H](CO)[C@@H](O)[C@H]2O)c1
Ki (Adenosine kinase): 45 µM

OC[C@H]1O[C@@H](n2ccc3c(SCc4ccc(F)cc4F)ncnc32)[C@H](O)[C@@H]1O
Ki (Adenosine kinase): 16 µM

OC[C@H]1O[C@@H](n2cnc3c(SCc4ccccc4)ncnc32)[C@H](O)[C@@H]1O [6-BENZYLTHIOINOSINE]
Ki (Adenosine kinase): 37.7 µM

CCc1nc(N)nc(N)c1-c1ccc(Cl)cc1 [PYRIMETHAMINE]
survival at 5 µM (Toxoplasma gondii [3]): 55.6% | IC50 (Toxoplasma gondii [4]): 5.9 µM | viability at 48 h, 50 µM [5]: 108% | survival at 50 µM (Toxoplasma gondii [7]): 5.8% | survival at 10 µM (Toxoplasma gondii [8]): 36.5% | viability at 48 h, 25 µM [10]: 108% | viability at 48 h, 10 µM [11]: 100% | survival at 25 µM (Toxoplasma gondii [12]): 13.8% | viability at 48 h, 5 µM [13]: 101%

OC[C@H]1O[C@@H](n2ccc3c(SCc4ccccc4Br)ncnc32)[C@H](O)[C@@H]1O
Ki (Adenosine kinase): 106 µM

C=Cc1ccc(CSc2ncnc3c2ccn3[C@@H]2O[C@H](CO)[C@@H](O)[C@H]2O)cc1
Ki (Adenosine kinase): 180 µM

OC[C@H]1O[C@@H](n2ccc3c(SCc4ccccc4Cl)ncnc32)[C@H](O)[C@@H]1O
Ki (Adenosine kinase): 36 µM

Cc1ccccc1CSc1ncnc2c1ccn2[C@@H]1O[C@H](CO)[C@@H](O)[C@H]1O
Ki (Adenosine kinase): 228 µM

OC[C@H]1O[C@@H](n2ccc3c(SCc4ccc(Cl)cc4)ncnc32)[C@H](O)[C@@H]1O
Ki (Adenosine kinase): 11 µM

OC[C@H]1O[C@@H](n2ccc3c(SCc4ccc(Cl)cc4Cl)ncnc32)[C@H](O)[C@@H]1O
Ki (Adenosine kinase): 26 µM

OC[C@H]1O[C@@H](n2ccc3c(SCc4c(F)cccc4Cl)ncnc32)[C@H](O)[C@@H]1O
Ki (Adenosine kinase): 7.2 µM

CC(C)(C)c1ccc(CSc2ncnc3c2ccn3[C@@H]2O[C@H](CO)[C@@H](O)[C@H]2O)cc1
Ki (Adenosine kinase): 24 µM

OC[C@H]1O[C@@H](n2ccc3c(SCc4ccccc4F)ncnc32)[C@H](O)[C@@H]1O
Ki (Adenosine kinase): 59 µM

OC[C@H]1O[C@@H](n2ccc3c(SCc4ccc(Cl)c(Cl)c4)ncnc32)[C@H](O)[C@@H]1O
Ki (Adenosine kinase): 29 µM

COC(=O)c1ccc(CSc2ncnc3c2ccn3[C@@H]2O[C@H](CO)[C@@H](O)[C@H]2O)cc1
Ki (Adenosine kinase): 7 µM

OC[C@H]1O[C@@H](n2ccc3c(SCc4ccc(Br)cc4)ncnc32)[C@H](O)[C@@H]1O
Ki (Adenosine kinase): 253 µM

OC[C@H]1O[C@@H](n2ccc3c(SCc4ccccc4)ncnc32)[C@H](O)[C@@H]1O
Ki (Adenosine kinase): 28 µM
